Measured values from ChEMBL document CHEMBL4689842, “EUbOPEN Chemogenomics Library wave 1” (2021).

Tests used:
Format in all cases: toxicity, cell-based
HEK-293T = assay: Incucyte cell viability with HEK293T; details: human, 10 µM, compound concentration 10 uM; note: filed as whole numbers so only -1 and 0 and 1 occur
U2OS = assay: Incucyte cell viability with U2OS; details: human, 10 µM, compound concentration 10 uM; note: filed as whole numbers so only -1 and 0 and 1 occur
Fibroblast = assay: Multiplex assay against human fibroblast
How it was run: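 With compound added, live cells were imaged on a CQ1 microscope at 37°C and 5% CO2; staining with Hoechst33342, BioTracker Green Microtubule Cytoskeleton Dye, MitoTracker Red and Annexin V Alexa Fluor 680 had been done at seeding. The CellPathfinder machine-learning gating scheme split cells into Hoechst high-intensity objects or normal cells, normal cells into healthy, pyknosed or fragmented nuclei, and pyknosed cells into mitotic or apoptotic. The tubulin, mitochondrial-mass and membrane-permeability phenotypes are per cents of healthy-nucleus cells.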

[1] = 6 h, replicate number 1, timepoint 6 hours
[2] = 12 h, replicate number 1, timepoint 12 hours
[3] = 18 h, replicate number 1, timepoint 18 hours
[4] = 24 h, replicate number 1, timepoint 24 hours
[5] = 0 h, replicate number 1, timepoint 0 hours
[6] = 0 h, replicate number 2, timepoint 0 hours
[7] = 12 h, 1 µM, compound concentration 1 uM, replicate 1
[8] = 12 h, 1 µM, compound concentration 1 uM, replicate 2
[9] = 12 h, 10 µM, compound concentration 10 uM, replicate 1
[10] = 12 h, 10 µM, compound concentration 10 uM, replicate 2
[11] = 24 h, 1 µM, compound concentration 1 uM, replicate 1
[12] = 24 h, 1 µM, compound concentration 1 uM, replicate 2
[13] = 24 h, 10 µM, compound concentration 10 uM, replicate 1
[14] = 24 h, 10 µM, compound concentration 10 uM, replicate 2
[15] = 12 h, replicate number 2, timepoint 12 hours

## CN(C)C/C=C/C(=O)Nc1cc2c(Nc3ccc(F)c(Cl)c3)ncnc2cc1O[C@H]1CCOC1.O=C(O)/C=C\C(=O)O.O=C(O)/C=C\C(=O)O [AFATINIB DIMALEATE]
HEK-293T; [1]
  Growth Rate: 0
HEK-293T; [2]
  Growth Rate: 0
HEK-293T; [3]
  Growth Rate: 0
HEK-293T; [4]
  Growth Rate: 0
U2OS; [5]
  Growth Rate: 0
U2OS; [6]
  Growth Rate: 1
U2OS; [1]
  Growth Rate: 0
U2OS; [2]
  Growth Rate: 0
U2OS; [3]
  Growth Rate: 0
U2OS; [4]
  Growth Rate: 0
Fibroblast; [7]
  Population Apoptotic (%): 66%
  Population Fragmented Nuclei (%): 30%
  Population Healthy Nuclei (%): 53%
  Population Hoechst High Intensity Objects (%): 13%
  Population Membrane Permeable-Phenotype (%): 13%
  Population Mitochondria Different-Phenotype (%): 3%
  Population Mitotic Cells (%): 33%
  Population Normal (%): 86%
  Population Pyknosed Nuclei (%): 16%
  Population Tubulin-Different-Phenotype (%): 10%
  Total Cell Count: 234
Fibroblast; [8]
  Population Apoptotic (%): 45%
  Population Fragmented Nuclei (%): 60%
  Population Healthy Nuclei (%): 21%
  Population Hoechst High Intensity Objects (%): 38%
  Population Membrane Permeable-Phenotype (%): 7%
  Population Mitochondria Different-Phenotype (%): 30%
  Population Mitotic Cells (%): 54%
  Population Normal (%): 61%
  Population Pyknosed Nuclei (%): 18%
  Population Tubulin-Different-Phenotype (%): 15%
  Total Cell Count: 99
Fibroblast; [9]
  Population Apoptotic (%): 58%
  Population Fragmented Nuclei (%): 27%
  Population Healthy Nuclei (%): 50%
  Population Hoechst High Intensity Objects (%): 24%
  Population Membrane Permeable-Phenotype (%): 18%
  Population Mitochondria Different-Phenotype (%): 12%
  Population Mitotic Cells (%): 41%
  Population Normal (%): 75%
  Population Pyknosed Nuclei (%): 22%
  Population Tubulin-Different-Phenotype (%): 68%
  Total Cell Count: 247
Fibroblast; [10]
  Population Apoptotic (%): 22%
  Population Fragmented Nuclei (%): 33%
  Population Healthy Nuclei (%): 52%
  Population Hoechst High Intensity Objects (%): 34%
  Population Membrane Permeable-Phenotype (%): 16%
  Population Mitochondria Different-Phenotype (%): 13%
  Population Mitotic Cells (%): 77%
  Population Normal (%): 65%
  Population Pyknosed Nuclei (%): 13%
  Population Tubulin-Different-Phenotype (%): 91%
  Total Cell Count: 104
Fibroblast; [11]
  Population Apoptotic (%): 72%
  Population Fragmented Nuclei (%): 35%
  Population Healthy Nuclei (%): 53%
  Population Hoechst High Intensity Objects (%): 18%
  Population Membrane Permeable-Phenotype (%): 5%
  Population Mitochondria Different-Phenotype (%): 7%
  Population Mitotic Cells (%): 27%
  Population Normal (%): 81%
  Population Pyknosed Nuclei (%): 10%
  Population Tubulin-Different-Phenotype (%): 13%
  Total Cell Count: 247
Fibroblast; [12]
  Population Apoptotic (%): 50%
  Population Fragmented Nuclei (%): 54%
  Population Healthy Nuclei (%): 28%
  Population Hoechst High Intensity Objects (%): 34%
  Population Membrane Permeable-Phenotype (%): 0%
  Population Mitochondria Different-Phenotype (%): 6%
  Population Mitotic Cells (%): 50%
  Population Normal (%): 65%
  Population Pyknosed Nuclei (%): 17%
  Population Tubulin-Different-Phenotype (%): 12%
  Total Cell Count: 87
Fibroblast; [13]
  Population Apoptotic (%): 57%
  Population Fragmented Nuclei (%): 29%
  Population Healthy Nuclei (%): 54%
  Population Hoechst High Intensity Objects (%): 38%
  Population Membrane Permeable-Phenotype (%): 19%
  Population Mitochondria Different-Phenotype (%): 21%
  Population Mitotic Cells (%): 42%
  Population Normal (%): 61%
  Population Pyknosed Nuclei (%): 15%
  Population Tubulin-Different-Phenotype (%): 61%
Fibroblast; [14]
  Population Apoptotic (%): 66%
  Population Fragmented Nuclei (%): 49%
  Population Healthy Nuclei (%): 36%
  Population Hoechst High Intensity Objects (%): 35%
  Population Membrane Permeable-Phenotype (%): 34%
  Population Mitochondria Different-Phenotype (%): 26%
  Population Mitotic Cells (%): 33%
  Population Normal (%): 64%
  Population Pyknosed Nuclei (%): 14%
  Population Tubulin-Different-Phenotype (%): 82%
  Total Cell Count: 98

## CCOc1cc(N2CCC(O)CC2)ccc1Nc1ncc2c(n1)N(C1CCCC1)CCC(=O)N2C
HEK-293T; [5]
  Growth Rate: 0
HEK-293T; [6]
  Growth Rate: 1
HEK-293T; [15]
  Growth Rate: 1
HEK-293T; [3]
  Growth Rate: 1
HEK-293T; [4]
  Growth Rate: 0
U2OS; [6]
  Growth Rate: 0
U2OS; [1]
  Growth Rate: 0
U2OS; [2]
  Growth Rate: 1
U2OS; [15]
  Growth Rate: 0
U2OS; [3]
  Growth Rate: 0
U2OS; [4]
  Growth Rate: 0
Fibroblast; [7]
  Population Apoptotic (%): 64%
  Population Fragmented Nuclei (%): 25%
  Population Healthy Nuclei (%): 58%
  Population Hoechst High Intensity Objects (%): 12%
  Population Membrane Permeable-Phenotype (%): 8%
  Population Mitochondria Different-Phenotype (%): 7%
  Population Mitotic Cells (%): 35%
  Population Normal (%): 87%
  Population Pyknosed Nuclei (%): 16%
  Population Tubulin-Different-Phenotype (%): 11%
  Total Cell Count: 197
Fibroblast; [8]
  Population Apoptotic (%): 0%
  Population Fragmented Nuclei (%): 46%
  Population Healthy Nuclei (%): 48%
  Population Hoechst High Intensity Objects (%): 33%
  Population Membrane Permeable-Phenotype (%): 17%
  Population Mitochondria Different-Phenotype (%): 17%
  Population Mitotic Cells (%): 100%
  Population Normal (%): 66%
  Population Pyknosed Nuclei (%): 4%
  Population Tubulin-Different-Phenotype (%): 39%
  Total Cell Count: 71
Fibroblast; [9]
  Population Apoptotic (%): 84%
  Population Fragmented Nuclei (%): 23%
  Population Healthy Nuclei (%): 58%
  Population Hoechst High Intensity Objects (%): 14%
  Population Membrane Permeable-Phenotype (%): 8%
  Population Mitochondria Different-Phenotype (%): 2%
  Population Mitotic Cells (%): 15%
  Population Normal (%): 85%
  Population Pyknosed Nuclei (%): 17%
  Population Tubulin-Different-Phenotype (%): 1%
  Total Cell Count: 291
Fibroblast; [10]
  Population Apoptotic (%): 37%
  Population Fragmented Nuclei (%): 50%
  Population Healthy Nuclei (%): 36%
  Population Hoechst High Intensity Objects (%): 29%
  Population Membrane Permeable-Phenotype (%): 27%
  Population Mitochondria Different-Phenotype (%): 4%
  Population Mitotic Cells (%): 62%
  Population Normal (%): 70%
  Population Pyknosed Nuclei (%): 13%
  Population Tubulin-Different-Phenotype (%): 18%
Fibroblast; [11]
  Population Apoptotic (%): 72%
  Population Fragmented Nuclei (%): 27%
  Population Healthy Nuclei (%): 56%
  Population Hoechst High Intensity Objects (%): 12%
  Population Membrane Permeable-Phenotype (%): 6%
  Population Mitochondria Different-Phenotype (%): 6%
  Population Mitotic Cells (%): 27%
  Population Normal (%): 87%
  Population Pyknosed Nuclei (%): 15%
  Population Tubulin-Different-Phenotype (%): 7%
  Total Cell Count: 211
Fibroblast; [12]
  Population Apoptotic (%): 66%
  Population Fragmented Nuclei (%): 57%
  Population Healthy Nuclei (%): 35%
  Population Hoechst High Intensity Objects (%): 40%
  Population Membrane Permeable-Phenotype (%): 26%
  Population Mitochondria Different-Phenotype (%): 20%
  Population Mitotic Cells (%): 33%
  Population Normal (%): 59%
  Population Pyknosed Nuclei (%): 7%
  Population Tubulin-Different-Phenotype (%): 26%
  Total Cell Count: 71
Fibroblast; [13]
  Population Apoptotic (%): 67%
  Population Fragmented Nuclei (%): 17%
  Population Healthy Nuclei (%): 62%
  Population Hoechst High Intensity Objects (%): 19%
  Population Membrane Permeable-Phenotype (%): 5%
  Population Mitochondria Different-Phenotype (%): 1%
  Population Mitotic Cells (%): 32%
  Population Normal (%): 80%
  Population Pyknosed Nuclei (%): 19%
  Population Tubulin-Different-Phenotype (%): 1%
  Total Cell Count: 308
Fibroblast; [14]
  Population Apoptotic (%): 60%
  Population Fragmented Nuclei (%): 40%
  Population Healthy Nuclei (%): 50%
  Population Hoechst High Intensity Objects (%): 28%
  Population Membrane Permeable-Phenotype (%): 18%
  Population Mitochondria Different-Phenotype (%): 3%
  Population Mitotic Cells (%): 40%
  Population Normal (%): 72%
  Population Pyknosed Nuclei (%): 9%
  Population Tubulin-Different-Phenotype (%): 14%
  Total Cell Count: 75
